Here are results for four compounds from publication PMC10012271 (ACS Infectious Diseases, 2023).

≈ marks a conversion by molar mass, not a printed value. Entries after “also recorded” stand apart in the source; their conditions may differ.

Series [1] has as its system E. cloacae IR 386 (NDM-1). Kind of series: Antimicrobial susceptibility testing, broth microdilution. It counts as cell-based. The settings on record: Enterobacter cloacae, read-out: MIC alone. The gist of the method: (§1)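 Two-fold dilution series in Mueller Hinton broth, per CLSI. Meropenem stock was in water and test compound stock in 50% DMSO, with final DMSO <1.0%. Wells got a 0.5 McFarland-standardised inoculum and were incubated at 35 °C for 18–20 h. MIC was the lowest concentration with no visible growth, run in triplicate.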

Series [2] deals with K. pneumoniae USA 449 (NDM). Described as above. The following applies: Klebsiella pneumoniae, read-out: MIC alone. It counts as cell-based. The essentials:
as §1

In series [3] the test system is Klebsiella pneumoniae NDM. Kind of series: MIC, broth microdilution / checkerboard. It counts as cell-based. The essentials: as §1
(In broth dilution the organism is exposed to a series of concentrations in liquid medium.)

The next series relates to K. pneumoniae NDM. Kind of series: Time kill kinetic study. The settings on record: without BP1. It counts as cell-based. The essentials: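 Overnight culture was diluted to about 10^6 cfu/mL and exposed to test compound fixed at 32 mg/L plus meropenem 0.5, 1 or 2 mg/L. Incubation was at 35 °C with 100 rpm shaking, alongside drug-free and meropenem-only controls. At 0, 2, 4, 6, 8 and 24 h, 0.1 mL was plated on MHA and incubated at 35 °C for ≥18 h, then cfu/mL counted. Analysis was by ANOVA.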

In the next series the test system is E. coli AUS 271 (NDM-1). Briefly: Antimicrobial susceptibility testing, broth microdilution. It counts as cell-based. The settings on record: Escherichia coli, read-out: MIC alone. The essentials:
as §1

A further series deals with E. coli JAP (IMP-1). The series is described as above. The following applies: Escherichia coli, read-out: MIC alone. It counts as cell-based. The essentials:
as §1

The subject of another series is E. coli TWA (IMP-8). Described as above. The following applies: Escherichia coli, read-out: MIC alone. It counts as cell-based. The gist of the method:
as §1

For another series, the system named is E. coli FEK (NDM-4). The series is described as above. It counts as cell-based. The following applies: Escherichia coli, read-out: MIC alone. The essentials:
as §1

The subject of another series is E. cloacae KAR (VIM-1). The series is described as above. It counts as cell-based. The settings on record: Enterobacter cloacae, read-out: MIC alone. The gist of the method: as §1
In a further series the test system is E. coli ATCC 25922. The series is described as above. It counts as cell-based. The settings on record: Escherichia coli, ATCC25922, read-out: MIC alone. The gist of the method: as §1
Series [4] can be described thus: In vivo single-dose pharmacokinetics. The following applies: 10 mg/kg.b.w IP, plasma. More on the design: species or system BALB/c mice. The essentials:
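Female BALB/c mice, 6–8 weeks, acclimatised two weeks, got meropenem 10 mg/kg.b.w plus test compound 10 mg/kg.b.w together IP. Animals were killed at 0, 5, 15, 30, 45, 60, 90 and 120 min post-dose, with blood taken by cardiac puncture and stored at −80 °C. Drugs were quantified by LC–MS/MS (C18, water/acetonitrile with 0.1% TFA gradient, ESI, MRM mode).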

In series [5] the test system is Klebsiella pneumoniae ATCC 700603. Kind of series: MIC, broth microdilution / checkerboard. It counts as cell-based.
In series [6] the target is human recombinant glyoxylase II (Homo sapiens, UniProt Q16775). Kind of series: Binding specificity, glyoxylase II activity. It counts as biochemical. The settings on record: for reduction of glyoxylase II activity: concentration not stated in the sentence (Table S2).

In general, MIC refers to the lowest concentration that inhibits growth of the organism. Take `C[C@@H](O)[C@H]1C(=O)N2C(C(=O)O)=C(S[C@@H]3CN[C@H](C(=O)N(C)C)C3)[C@H](C)[C@H]12` [meropenem]: the minimal inhibitory concentration (MIC) was 32 µg/mL (≈ 83.4 µM) in series [1]; 128 µg/mL (≈ 334 µM) in series [2]; 128 µg/mL in [3] (Klebsiella pneumoniae); 128 µg/mL (≈ 334 µM) in the series with E. coli AUS 271 (NDM-1); 8 µg/mL (≈ 20.9 µM) with E. coli JAP (IMP-1); 4 µg/mL (≈ 10.4 µM) in the series on E. coli TWA (IMP-8). Moreover, the minimal inhibitory concentration (MIC) stood at 128 µg/mL (≈ 334 µM) with E. coli FEK (NDM-4); 16 µg/mL (≈ 41.7 µM) with E. cloacae KAR (VIM-1); 0.06 µg/mL (≈ 0.156 µM) with E. coli ATCC 25922; 0.03 µg/mL in series [5] (Klebsiella pneumoniae, ATCC700603). In the series on K. pneumoniae NDM, the “time-kill activity, meropenem-only test group” value is reported as “ineffectiveness”. Also, the “time of peak concentration (Cmax) post drug administration” value in [4] is given as 15 min.

Take `O=C(O)CN(CCN(CC(=O)O)CC(=O)O)CC(=O)O` [EDTA]: the “reduction of glyoxylase II activity” value in series [6] is on record as 39%.

In the case of `O=C(O)CN1CCN(CC(=O)O)CCN(CC(=O)O)CC1` [NOTA, 1,4,7-triazacyclononane-1,4,7-triacetic acid], the minimal inhibitory concentration (MIC) result in series [3] (drug alone) was “do not possess any activity”; in series [5] (drug alone), “do not possess any activity; also recorded: resistant from 256 to 0.125”. The “inhibition of glyoxylase II” value in [6] (up to 500 μM) is “did not reduce the activity”.

For `c1ccc(CN(CCN(Cc2ccccn2)Cc2ccccn2)Cc2ccccn2)nc1` [TPEN, N,N,N′,N′-tetrakis(2-pyridinylmethyl)-1,2-ethanediamine], in series [6], the “reduction of glyoxylase II activity” value was 48%.
